Compounds with a hit are over-represented: about 1.5% of the library has one in this group of screens.
APJ ag – agonists of human APJ apelin receptor. P35414. CHO-K1 APJ PathHunter beta-arrestin, luminescence; 0% DMSO wells, 100% apelin. activation, % at 20 µM. 330,000 compounds, 0.11% hits;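 active means activation more than six SD over the plate average, tested at 20 µM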;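 further: 0% = DMSO alone and 100% = apelin-13 at 10 nM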
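Assay system: CHO-K1 cells stably expressing ProLink-tagged human APJ and arrestin–beta-gal acceptor. Compound dosing: 20 µM single point, 1% DMSO. Times: 16-18 h seeding, 90 min dark compound exposure, 60 min detection. Detection: beta-gal luminescence. Evaluation: APJ–arrestin association signal. Controls: negative DMSO alone, positive Apelin-13 at 10 nM.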
CXCR6 block – blocks human CXCR6 beta-arrestin recruitment; 360,000 compounds, 0.36% hits; CHO-K1 PathHunter CXCR6 beta-arrestin, luminescence; inhibition, % at 20 µM; AID 602244; in the data active means inhibition above about 34%, passing the limit was not always enough;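 further: antagonist mode with CXCL16 agonist at 10 nM final; 0% = 10 nM CXCL16 with DMSO and 100% = unstimulated wells without agonist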
CCR6 antagonist – antagonists of human CCR6 receptor; CHO-K1 CCR6 PathHunter beta-arrestin, luminescence, CCL20-stimulated; inhibition, % at 20 µM; P51684; 340,000 compounds, 0.49% hits;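 active means compounds whose inhibition of the agonist-driven luminescence signal at 20 µM reaches about 50%, limit read from the data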;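 further: cells stimulated with CCL20 at 14 nM final; plate controls were DMSO with CCL20 for no effect and DMSO without agonist for full effect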
EBI2 block – EBI2 (human) antagonism. P32249. EBI2 beta-arrestin recruitment, luminescence, 7a,25-OHC stimulated. inhibition, % at 5 µM. 360,000 compounds, 0.81% hits; in the data active means inhibition above about 38%;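 further: enzyme fragment complementation signal reports receptor beta-arrestin coupling in cells; 0% = agonist plus DMSO wells and 100% = wells without agonist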
Target sequence (P32249 whole entry, looked up, the tested form may be a part): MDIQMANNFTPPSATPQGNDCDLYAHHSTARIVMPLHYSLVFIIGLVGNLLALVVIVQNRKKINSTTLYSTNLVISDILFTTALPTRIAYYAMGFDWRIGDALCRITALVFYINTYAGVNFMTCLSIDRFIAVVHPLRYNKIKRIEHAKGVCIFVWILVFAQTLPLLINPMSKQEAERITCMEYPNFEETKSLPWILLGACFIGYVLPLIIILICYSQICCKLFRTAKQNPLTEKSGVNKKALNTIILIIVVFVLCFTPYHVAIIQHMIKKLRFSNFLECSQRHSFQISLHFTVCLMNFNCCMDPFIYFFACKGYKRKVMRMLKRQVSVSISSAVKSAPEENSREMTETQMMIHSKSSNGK
APJ antagonist – blocks the human apelin receptor APJ. inhibition, % at 20 µM. 330,000 compounds, 0.32% hits. CHO-K1 APJ beta-arrestin complementation, luminescence;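 active means inhibition above about 40% at 20 µM, limit read from the data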;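 further: cells challenged with 10 nM apelin-13 agonist together with compound; plate controls were apelin-13 plus DMSO wells for no effect and DMSO wells lacking apelin-13 for full effect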
APJ antag confirm – confirmation of human APJ apelin receptor antagonists; shares compounds with APJ antagonist; APJ beta-arrestin recruitment, luminescence, antagonist mode; inhibition, % at 20 µM; 950 compounds, 66% hits; AID 2766; in the data active means inhibition above about 50%
The depositor's hits bear a star; · = no result given.

SMILES	APJ ag	CXCR6 block	CCR6 antagonist	EBI2 block	APJ antagonist	APJ antag confirm
Cc1cc(C)c(S(=O)(=O)N2CCN(C(=O)c3ccc4c(c3)OCO4)CC2)c(C)c1	2	-2	9	42	6	·
CCC[C@@H](CN1CCC[C@H]1CN1C(N)=NC[C@H]1CC(C)C)N1C[C@@H](Cc2ccccc2)N(CCc2ccc(Cl)c(Cl)c2)C1=N	5	6	17	-5	42*	57*
CNC(=O)COc1ccc(Cl)c2cccnc12	-1	-5	-5	-10	9	·
O=S(=O)(Nc1cccc2cccnc12)c1ccccc1	-15	69*	90*	62*	89*	72*
CC(=O)C1CN(S(=O)(=O)c2ccc(C)cc2)C(c2ccccc2)CC1C (stereo not given)	·	·	·	8	·	·
CC1CCCCC12NC(=O)N(CC(=O)NCCc1ccc(S(N)(=O)=O)cc1)C2=O (stereo not given)	-3	9	2	-13	17	·
Cc1ccccc1-n1c(Cn2c(=O)sc3ccccc32)nnc1SCC(=O)N1CCOCC1	0	-2	5	5	52*	19
COc1cc(/C=N/Nc2ccc([N+](=O)[O-])cc2S(=O)(=O)N2CCOCC2)cc(OC)c1OC	-4	34	17	17	23	·
COc1ccc2c(c1)[C@H]1[C@H](CO2)[C@H](c2ccccc2)[C@]2(C)C(=O)N[C@@H](C)C(=O)N12	-9	·	·	·	42*	47
CC(C)(C)CC(C)(C)c1ccc(O)c(CN2CCN(CCC#N)CC2)c1	-4	1	11	2	3	·
Oc1c(C=Nc2cccc3cccnc23)sc2ccccc12	-30	·	·	·	92*	143*
Cc1n[nH]c(C)c1S(=O)(=O)N1CCC(C(=O)N2CCn3c2nc2ccccc23)CC1	-12	52*	73*	34	66*	100*
COc1ccc(/C=C2/C(=O)ON=C2C)cc1Cl	-1	-6	-8	-6	3	·
O=C(CNc1ccc(F)cc1)c1ccccc1	-15	53*	80*	27	76*	111*
COc1ccc(-c2sc3ccc(N4CCOCC4)cc3c2-c2ccc(OC)c(F)c2)cc1	5	-9	5	24	-5	·
O=C(NCCCN1CCCC1=O)C(=O)NCC1OCCCN1S(=O)(=O)c1ccccc1 (stereo not given)	·	-5	·	-7	·	·
O=C1CCCC2=C1C1(CCCC1)N=C(Nc1nc3cc(-c4ccccc4)ccc3o1)N2	·	-7	·	14	·	·
CCOC(=O)[C@H]1[C@H]2COc3cc(OC)ccc3[C@@H]2N2C(=O)[C@@H](CO)NC(=O)[C@@]12C	-9	·	·	·	51*	88*
Cc1ccc(S(=O)(=O)NC2=C(N3CCN(c4ccccc4F)CC3)C(=O)c3ccccc3C2=O)cc1	-2	24	37	-15	-45	·
O=S(=O)(c1cccc(Cl)c1Cl)N1CCCCC1	2	7	3	-1	40*	22
Brc1ccc(N=Nc2ccc3ccccc3n2)cc1	-13	16	31	43	49*	54*
CCN1/C(=C/C=C/c2sc3ccccc3[n+]2CC)Sc2ccccc21	6	19	38	2	49*	121*
O=C(C1=C(Nc2ccccc2)c2ccccc2S(=O)(=O)N1)c1ccccc1	-6	33	70*	10	45*	72*
Cn1nc(C(C)(C)C)cc1C(=O)N1CCCC(C)(C(=O)NS(=O)(=O)C2CC2)C1 (stereo not given)	·	-1	·	-13	·	·
CNC(=O)c1ccc(Nc2nnc(-c3ccc(O)cc3)c3ccccc23)cc1	-2	2	8	-6	6	·
SMILES	APJ ag	CXCR6 block	CCR6 antagonist	EBI2 block	APJ antagonist	APJ antag confirm
CCOC(=O)c1c(C)[nH]c(C)c1C(=O)Cn1nnc(-c2ccccc2C)n1	7	-2	6	18	46*	18
CCOC(=O)c1ccc(Nc2ncnc3c2cnn3C)cc1	5	-5	0	-6	-7	·
Cc1ccc(NC(=S)NNc2ncc(C(F)(F)F)cc2Cl)c(C)c1	-10	65*	81*	24	53*	49
ON1C2CCCCC2N(O)C1c1ccccc1C(F)(F)F (stereo not given)	-8	19	56*	-1	48*	29
COc1cc(/C=C2\SC(=S)N(N(C)c3ccccc3)C2=O)ccc1O	-11	3	14	0	56*	95*
O=[N+]([O-])c1cc(S(=O)(=O)Nc2cccc(Cl)c2)ccc1N/N=C/c1ccc(N2CCOCC2)cc1	-12	36	50*	9	48*	96*
CCCCNC(=O)C1(C)CCN1C(=O)c1cc(-c2cccs2)oc1C (stereo not given)	·	21	·	21	·	·
Cc1cc(C)nc(NNS(=O)(=O)c2ccc(F)c(Cl)c2)n1	-22	21	42	30	53*	109*
C/C(=N\Nc1nc2ccccc2s1)c1cccs1	-10	1	4	20	5	·
Cc1ccc2c(c1)C(=O)C(=O)N2c1ccc(Cl)cc1	-9	15	30	6	45*	86*
O=C(Nc1cc(C(F)(F)F)ccc1N1CCOCC1)c1cccc(S(=O)(=O)N2CCOCC2)c1	·	1	·	2	·	·
O=C(NCCc1ccccc1)C1Cc2c(-c3ccc(Cl)cc3)ccnc2O1 (stereo not given)	·	3	·	4	·	·
CCOC(=O)c1cc(-c2cc(OC)c(OC)c(OC)c2)nc2c1c(=O)[nH]c(=O)n2Cc1ccccc1	-6	28	35	29	55*	40
CN(C(=O)c1ccc(NC(=O)Cc2cccc(NC(=O)C3CCCN(C(=O)C4CCC4)C3)c2)cc1)C1CCCC1 (stereo not given)	0	-6	8	-12	1	·
O=C(NCc1ccccc1)C1c2ccccc2OCC(=O)N1Cc1cccnc1 (stereo not given)	·	-3	·	-11	·	·
COc1cc2c(cc1OC)C(c1ccccc1[N+](=O)[O-])=NCC2	·	7	·	3	·	·
COc1ccc(S(=O)(=O)NNc2nc(C)cc(C)n2)cc1Br	-18	21	30	7	54*	52*
Cc1cccc(NC(=S)NNC(=O)c2cccc([N+](=O)[O-])c2)c1	-5	17	18	-7	27	·
Cc1ccc(S(C)(=O)=O)cc1C(=O)OCC(=O)N(Cc1ccccc1)Cc1ccccc1	-4	2	13	9	10	·
COc1ccc(NC2(c3ccc(Cl)cc3)C(=O)c3ccccc3C2=O)cc1	-9	33	74*	-3	62*	73*
COC(C(=O)N/N=C(\C)c1ccc(O)cc1)c1ccccc1 (stereo not given)	-1	-5	-2	-1	-5	·
Cc1ccc(C(=O)COC(=O)c2cnccn2)cc1[N+](=O)[O-]	-6	8	28	6	46*	65*
CN1CCCN(C(=O)CSc2ccccc2)CC1	-3	3	-5	2	-8	·
Cc1ccccc1-c1noc(C(C)NC(=O)c2ccco2)n1 (stereo not given)	0	8	7	-1	5	·

Screening results from PubChem.
